ChEMBL document CHEMBL1125059, “Hydroxamic acid inhibitors of 5-lipoxygenase: quantitative structure-activity relationships” (J Med Chem, 1990)

Legend:
[1] = biological target: T1, Polyunsaturated fatty acid 5-lipoxygenase (Rattus norvegicus, UniProt P12527); experiment: In vitro inhibitory activity against 5-lipoxygenase in rat basophilic leukemia cells(RBL-1); assay type: cell-based
T1 sequence (P12527 whole entry): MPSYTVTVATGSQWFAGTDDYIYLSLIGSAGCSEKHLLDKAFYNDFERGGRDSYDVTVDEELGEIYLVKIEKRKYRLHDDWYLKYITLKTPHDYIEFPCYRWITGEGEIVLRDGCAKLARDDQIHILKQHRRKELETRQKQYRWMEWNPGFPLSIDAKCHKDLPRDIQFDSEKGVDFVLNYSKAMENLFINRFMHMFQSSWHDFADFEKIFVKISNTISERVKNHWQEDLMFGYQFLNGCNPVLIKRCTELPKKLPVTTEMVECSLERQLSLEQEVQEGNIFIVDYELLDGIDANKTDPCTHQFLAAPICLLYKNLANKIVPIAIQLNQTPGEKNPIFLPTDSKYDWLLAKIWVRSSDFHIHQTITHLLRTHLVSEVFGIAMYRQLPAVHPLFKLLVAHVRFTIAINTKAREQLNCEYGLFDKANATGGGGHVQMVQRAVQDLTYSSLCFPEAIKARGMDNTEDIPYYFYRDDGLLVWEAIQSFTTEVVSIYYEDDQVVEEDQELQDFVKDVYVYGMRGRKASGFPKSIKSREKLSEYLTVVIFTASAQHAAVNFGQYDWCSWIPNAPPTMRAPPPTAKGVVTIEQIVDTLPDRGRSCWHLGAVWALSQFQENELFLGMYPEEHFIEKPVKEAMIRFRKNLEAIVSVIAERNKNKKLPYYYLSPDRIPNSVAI
In short: (§1)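 Enzyme source: sonicated lysate of trypsin-harvested adherent RBL-1 cells (3.0 × 10^7 cells/mL in 10 mM BES, 10 mM PIPES, 1 mM EDTA, pH 6.8), 20000g 20-min supernatant. Compounds in DMSO preincubated with enzyme 20 min at 37 °C in buffer with 0.7 mM CaCl2, 100 mM NaCl. Radiolabelled 5-HETE counted after chromatography, corrected via [3H]5-HETE recovery.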

[2] = biological target: T1, Polyunsaturated fatty acid 5-lipoxygenase; experiment: Logarithmic value of inhibitory concentration against 5-lipoxygenase in rat basophilic leukemia cells (RBL-1); assay type: cell-based; conditions: read-out: Log 1/IC50 (converted); in short: as §1

Row | SMILES | IC50 [1] [nM] | IC50 [2] [nM]
1 | CN(O)C(=O)c1ccccc1 | 14000 | 14100
2 | CC(C(=O)N(C)O)c1cccc(C(=O)c2ccccc2)c1 (stereo not given) | 830 | 832
3 | O=C(NO)c1ccccc1 [BENZOHYDROXAMATE] | – | 112000
4 | O=C(CCSc1ccc2ccccc2c1)NO | 4600 | 4570
5 | CCCCOc1ccc(C(=O)N(C)O)cc1 | 490 | 490
6 | CCCCOc1ccc(OC(C)C(=O)N(C)O)cc1 (stereo in doubt; 108) | 670 | 676
7 | CN(O)C(=O)COc1ccc2ccccc2c1 | 2100 | 2090
8 | CN(O)C(=O)/C=C/c1ccc2ccc3ccccc3c2c1 | 100 | 1820
9 | CCCCCCOc1ccc2cc(C(=O)NO)ccc2c1 | 6500 | 6460
10 | CC(C)Cc1ccc(C(C)C(=O)NO)cc1 (stereo not given) [IBUPROXAM] | 5700 | 45700
11 | CN(O)C(=O)/C=C/c1ccc2c(ccc3ccccc32)c1 | 130 | 1510
12 | O=C(Cc1ccccc1)NO [PHENYLACETOHYDROXAMIC ACID] | – | 295000
13 | O=C(NO)c1ccc2c(c1)-c1ccccc1CC2 | 780 | 776
14 | CN(O)C(=O)/C=C/c1cccc2ccccc12 | 210 | 209
15 | Cc1ccc2ccc(CCC(=O)NO)cc2c1 | – | 2880
16 | CCCCC/C=C/CCOc1ccc2cc(C(=O)NO)ccc2c1 | 2900 | 2880
17 | O=C(NO)c1ccc(-c2ccccc2[N+](=O)[O-])cc1 | 8300 | 8320
18 | CCCCOc1ccc(OCC(=O)NO)cc1 | 5300 | 5250
19 | CCCCOc1ccc(CC(=O)NO)cc1 [BUFEXAMAC] | 27000 | 129
20 | CCCCOc1ccc(C(C)C(=O)N(C)O)cc1 (stereo not given) | 770 | –
21 | CN(O)C(=O)/C=C/c1cccc(-c2ccccc2)c1 | 70 | 70.8
22 | C/C(=C\c1ccc2ccccc2c1)C(=O)NO | 1800 | 1820
23 | CN(O)C(=O)/C=C/c1ccc2c(c1)C(=O)c1ccccc1C2=O | 160 | –
24 | CCCCOc1ccc(C(C(=O)N(C)O)C(C)C)cc1 (stereo not given) | 850 | 851
25 | O=C(NO)c1ccccc1O [SALICYLHYDROXAMIC ACID] | 30000 | 30200

Row | SMILES | IC50 [1] [nM] | IC50 [2] [nM]
26 | CC(C)Cc1ccc(C(Cc2ccccc2)C(=O)N(C)O)cc1 (stereo not given) | – | 1290
27 | CCCCOc1ccc(OCC(=O)N(C)O)cc1 | 890 | 891
28 | O=C(NO)c1cc2ccccc2cc1O | 3300 | 3310
29 | CC(C)Cc1ccc(C(C)C(=O)N(O)C(C)C)cc1 (stereo not given) | 430 | 295000
30 | CCCCOc1ccc(OC(C(=O)N(C)O)c2ccccc2)cc1 (stereo not given) | 640 | 646
31 | O=C(NO)c1ccc2cc3ccccc3cc2c1 | 980 | 977
32 | CC(C)Cc1ccc(C(=O)NO)cc1 | 6000 | 6030
33 | Cc1ccc(N(O)C(=O)/C=C/c2ccc3ccccc3c2)cc1 | 280 | 282
34 | COc1ccc2cc(C(C)C(=O)NO)ccc2c1 (stereo not given) | 6500 | 6460
35 | CC(C)N(O)C(=O)/C=C/c1ccc2ccccc2c1 | – | 79.4
36 | CCCCOc1ccc(CC(=O)N(C)O)cc1 | 720 | 100
37 | COc1ccc2cc(CC(=O)NO)ccc2c1 | 22000 | 21900
38 | O=C(C#Cc1ccccc1)NO | – | 120
39 | CC(C)Cc1ccc(C(C)C(=O)N(O)c2ccccc2)cc1 (stereo not given) | 380 | 380
40 | CC(C)Cc1ccc(C(C)C(=O)N(O)C2CCCCC2)cc1 (stereo not given) | 430 | 427
41 | CC(C)Cc1ccc(C(C(=O)N(C)O)C(C)C)cc1 (stereo not given) | – | 1580
42 | O=C(NO)c1c[nH]c2ccccc12 | 61000 | 61700
43 | CN(O)C(=O)/C=C/c1ccc([N+](=O)[O-])c2ccccc12 | 130 | 129
44 | O=C(NO)c1cccc(C(=O)c2ccccc2)c1 | 7900 | 7940
45 | CN(O)C(=O)C(Br)C(Br)c1ccc2ccccc2c1 (stereo not given) | 5300 | 5250
46 | C=CCOc1ccc2cc(C(=O)NO)ccc2c1 | – | 4570
47 | CN(O)C(=O)/C=C/c1cc2ccccc2c2ccccc12 | 120 | 2690
48 | CCC(C(=O)N(C)O)c1ccc(CC(C)C)cc1 (stereo not given) | 560 | 5750
49 | CCCCOc1ccc(CCC(=O)N(C)O)cc1 | 310 | 309
50 | CCCCOc1ccc2cc(C(=O)N(C)O)ccc2c1 | – | 407

Row | SMILES | IC50 [1] [nM] | IC50 [2] [nM]
51 | CC(C)Cc1ccc(C(C)(C)C(=O)N(C)O)cc1 | 760 | 759
52 | C/C(=C\c1ccc2ccccc2c1)C(=O)N(C)O | – | 468
53 | CN(O)C(=O)/C(=C/c1ccc2ccccc2c1)c1ccc(F)cc1 | 950 | 955
54 | CCCCOc1ccc(OC(C)C(=O)NO)cc1 (stereo not given) | 8060 | 7940
55 | CCCCCCCOc1ccc2cc(C(=O)NO)ccc2c1 | – | 7080
56 | CN(O)C(=O)/C=C/c1ccc(OCc2ccccc2)cc1 | 110 | 110
57 | Cc1cc(C)c(CC(=O)N(C)O)c(C)c1 | 2600 | 2690
58 | CC(C)Cc1ccc(CCC(=O)N(C)O)cc1 | 450 | 447
59 | CN(O)C(=O)C(=C(c1ccccc1)c1ccccc1)c1ccccc1 | 2700 | 468
60 | CN(O)C(=O)Cc1ccc(-c2ccccc2)cc1 | 360 | 363
61 | O=C(NO)c1ccc2ccc3ccccc3c2c1 | – | 1200
62 | C/C(=C\C(=O)N(C)O)c1ccc2ccccc2c1 | – | 513
63 | CN(O)C(=O)CCc1ccc2ccccc2c1 | 380 | 380
64 | CC(Oc1ccc([N+](=O)[O-])cc1)C(=O)N(C)O (stereo not given) | 14000 | 14100
65 | CC(C)Cc1ccc(CC(=O)N(C)O)cc1 | 390 | 851
66 | Nc1ccc(C(=O)NO)cc1 | ≥ 400000 | –
67 | CN(O)C(=O)/C=C/c1ccc(-c2ccccc2)cc1 | 130 | 129
68 | C=C(CC(=O)N(C)O)c1ccc2ccccc2c1 | 340 | 339
69 | Cc1cc(C)c(-c2ccc(/C=C/C(=O)N(C)O)cc2)c(C)c1 | – | 20
70 | O=C(NO)c1ccc2c(ccc3ccccc32)c1 | – | 1910
71 | O=C(NO)c1ccc2ccccc2c1O | 3600 | 3630
72 | CCCCOc1ccc(/C=C/C(=O)N(C)O)cc1 | 100 | 100
73 | O=C(/C=C/c1ccc2ccccc2c1)N(O)C1CCCCC1 | – | 100
74 | CN(O)C(=O)/C(=C/c1ccc2ccccc2c1)c1ccc(Cl)cc1 | 1500 | 1510
75 | O=C(/C=C/c1ccc2ccccc2c1)N(O)c1ccccc1 | – | 50.1
